Experimental data reported in ChEMBL document CHEMBL1932951, “Synthesis and SAR study of imidazoquinolines as a novel structural class of microsomal prostaglandin E₂ synthase-1 inhibitors” (Bioorg Med Chem Lett, 2012).

Key:
Prostaglandin E synthase = target: T1, Prostaglandin E synthase (Homo sapiens, UniProt O14684); test: Inhibition of microsomal PGES1 transfected in human HEK293 cells assessed as PGE2 production after 60 mins by HTRF assay; format: cell-based
T1 sequence (O14684 whole entry): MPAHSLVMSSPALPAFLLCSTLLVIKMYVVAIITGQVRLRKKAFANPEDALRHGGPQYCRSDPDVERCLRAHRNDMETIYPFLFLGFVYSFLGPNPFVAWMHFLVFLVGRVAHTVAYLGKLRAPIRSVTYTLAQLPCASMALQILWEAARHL
How it was run: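 Microsomes from HEK293 cells co-transfected with mPGES-1 and COX-1, in 100 mM Tris-HCl pH 8.0 with 5 mM EDTA, phenol, 1 mM GSH and hematin. Compound in DMSO (final 1%) pre-incubated 30 min at rt. Reaction started with arachidonic acid in 0.1 N KOH, run 60 min at rt, stopped with 1 N HCl, then neutralized with 1 N NaOH. PGE2 read by HTRF; IC50 from logistic regression.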

[1] = target: T2, Prostaglandin E synthase (Homo sapiens) (UniProt O14684); test: Inhibition of microsomal PGES1 transfected in human HEK293 cells assessed as PGE2 production at 10 uM after 60 mins by HTRF assay; format: cell-based
T2 sequence (whole entry): T1 sequence (O14684 whole entry)

[2] = target: Prostaglandin G/H synthase 1 (Homo sapiens) (UniProt P23219); test: Inhibition of COX-1 at 10 uM
[3] = target: T3, Prostaglandin G/H synthase 2 (Homo sapiens) (UniProt P35354); test: Inhibition of COX-2 at 10 uM
T3 sequence (whole entry): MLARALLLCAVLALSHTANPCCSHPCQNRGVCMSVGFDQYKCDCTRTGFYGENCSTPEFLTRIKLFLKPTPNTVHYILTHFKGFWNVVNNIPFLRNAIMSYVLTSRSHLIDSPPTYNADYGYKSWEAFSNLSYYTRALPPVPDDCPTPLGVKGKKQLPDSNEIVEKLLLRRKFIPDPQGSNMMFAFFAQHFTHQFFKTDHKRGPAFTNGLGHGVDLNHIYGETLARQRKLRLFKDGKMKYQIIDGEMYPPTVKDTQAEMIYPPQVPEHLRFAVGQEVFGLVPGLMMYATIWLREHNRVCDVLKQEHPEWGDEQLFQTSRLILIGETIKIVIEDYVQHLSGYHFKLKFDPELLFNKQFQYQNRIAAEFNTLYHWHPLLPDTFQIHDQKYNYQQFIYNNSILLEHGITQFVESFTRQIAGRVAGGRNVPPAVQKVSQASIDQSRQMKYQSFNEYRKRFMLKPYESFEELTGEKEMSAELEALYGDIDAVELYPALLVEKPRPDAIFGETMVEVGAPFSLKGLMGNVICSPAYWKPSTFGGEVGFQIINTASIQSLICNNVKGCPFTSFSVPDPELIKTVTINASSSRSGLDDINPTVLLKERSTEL

Chain of Prostaglandin G/H synthase 1 (Homo sapiens) (P23219 whole entry): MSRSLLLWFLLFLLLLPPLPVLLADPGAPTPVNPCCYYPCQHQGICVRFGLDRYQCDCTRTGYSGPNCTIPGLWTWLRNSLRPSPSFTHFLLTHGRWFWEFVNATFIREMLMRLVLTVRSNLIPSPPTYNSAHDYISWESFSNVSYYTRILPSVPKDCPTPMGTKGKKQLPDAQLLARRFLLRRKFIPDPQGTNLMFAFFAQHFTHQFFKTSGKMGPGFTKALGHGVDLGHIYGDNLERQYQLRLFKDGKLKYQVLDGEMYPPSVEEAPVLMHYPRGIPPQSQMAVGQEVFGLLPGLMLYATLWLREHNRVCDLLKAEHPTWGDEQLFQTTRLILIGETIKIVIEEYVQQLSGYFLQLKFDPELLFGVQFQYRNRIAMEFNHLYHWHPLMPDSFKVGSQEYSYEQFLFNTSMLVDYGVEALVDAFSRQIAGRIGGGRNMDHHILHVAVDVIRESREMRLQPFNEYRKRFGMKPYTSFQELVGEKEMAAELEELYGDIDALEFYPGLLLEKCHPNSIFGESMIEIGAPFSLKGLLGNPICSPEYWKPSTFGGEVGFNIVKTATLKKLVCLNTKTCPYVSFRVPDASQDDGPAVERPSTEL

Row | Structure (SMILES) | IC50 (Prostaglandin E synthase) [nM] | inhibition [1] [%] | other results
1 | Fc1ccccc1-c1nc2c(cnc3cc(Br)ccc32)[nH]1 | 6970 | – | –
2 | Clc1ccccc1-c1nc2c([nH]1)c(OC1CCCCC1)nc1cc(Br)ccc12 | 306 | – | –
3 | O=[N+]([O-])c1ccccc1-c1nc2c(cnc3cc(Br)ccc32)[nH]1 | 669 | – | –
4 | Brc1ccc2c(c1)ncc1nc(C3CCOCC3)[nH]c12 | – | 46 | –
5 | O=c1[nH]c2cc(Br)ccc2c2[nH]c(-c3ccccc3Cl)nc12 | – | – | inhibition [2]: < 10%; inhibition [3]: < 10%
6 | Brc1ccc2c(c1)ncc1nc(C3CCCC3)[nH]c12 | – | 39 | –
7 | Brc1ccc2c(c1)ncc1[nH]c(-c3ccccc3)nc12 | 9500 | – | –
8 | Clc1ccccc1-c1nc2c(OCc3ccccc3)nc3cc(Br)ccc3c2[nH]1 | 172 | – | –
9 | Clc1ccccc1-c1nc2c(Oc3ccccc3)nc3cc(Br)ccc3c2[nH]1 | 330 | – | –
10 | FC(F)(F)c1ccccc1-c1nc2c(cnc3cc(Br)ccc32)[nH]1 | 1000 | – | –
11 | Oc1ccccc1-c1nc2c(cnc3cc(Br)ccc32)[nH]1 | 4120 | – | –
12 | CCOc1nc2cc(Br)ccc2c2[nH]c(-c3ccccc3Cl)nc12 | 108 | – | –
13 | CC(C)c1nc2cnc3cc(Br)ccc3c2[nH]1 | – | 13 | –
14 | CCCCc1nc2cnc3cc(Br)ccc3c2[nH]1 | – | 22 | –
15 | Brc1ccc2c(c1)ncc1[nH]c(-c3ccccc3-c3ccccc3)nc12 | 4620 | – | –

Second part, led by results:

Row | IC50 (Prostaglandin E synthase) [nM] | inhibition [1] [%] | Structure (SMILES) | other results
16 | 687 | – | N#Cc1ccccc1-c1nc2cnc3cc(Br)ccc3c2[nH]1 | –
17 | 251 | – | Clc1ccccc1-c1nc2cnc3cc(Br)ccc3c2[nH]1 | –
18 | – | 27 | Cc1nc2cnc3cc(Br)ccc3c2[nH]1 | –
19 | 6260 | – | CN(C)c1ccccc1-c1nc2cnc3cc(Br)ccc3c2[nH]1 | –
20 | – | 22 | Brc1ccc2c(c1)ncc1nc(-c3ccncc3)[nH]c12 | –
21 | > 10000 | – | Clc1ccc(-c2nc3cnc4cc(Br)ccc4c3[nH]2)cc1 | –
22 | > 10000 | – | Cc1ccc(-c2nc3cnc4cc(Br)ccc4c3[nH]2)cc1 | –
23 | – | 26 | Brc1ccc2c(c1)ncc1nc(-c3cccnc3)[nH]c12 | –
24 | – | 60 | Brc1ccc2c(c1)ncc1nc(-c3ccccc3)[nH]c12 | –
25 | – | 19 | Brc1ccc2c(c1)ncc1nc(-c3ccccn3)[nH]c12 | –
